# High-throughput results (PubChem)
# Compounds with a hit are over-represented: about 3.1% of the library has one in this group of screens.
# PAFAH2 inh – PAFAH2 enzyme inhibitors, primary screen, biochemical, fluorescence polarization, human; Platelet-activating factor acetylhydrolase 2, cytoplasmic (Homo sapiens), Q99487; recombinant PAFAH2, FP-rhodamine activity probe; inhibition, % at 3.39 µM; 0.99% of 340,000 active; AID 492956, 2010;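 active = inhibition above the mean over all tested compounds plus 3 SD, cut at about 30% in these data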;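 also: inhibitors block probe labeling of enzyme so polarization drops; 0% = enzyme with DMSO and 100% = wells lacking PAFAH2 protein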
# PAFAH1B3 FP inh – PAFAH1B3 enzyme inhibitors, primary screen, biochemical, fluorescence polarization, human; recombinant PAFAH1B3, FP-rhodamine probe; inhibition, % at 3.39 µM; 0.28% of 340,000 active; AID 492972, 2010;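 active = inhibition above the screen-wide average of all tested compounds plus 3 SD, cut at about 25% in these data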;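 also: 0% = enzyme with DMSO only and 100% = wells lacking PAFAH1B3 protein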
# Target sequence (Q15102 whole entry, looked up): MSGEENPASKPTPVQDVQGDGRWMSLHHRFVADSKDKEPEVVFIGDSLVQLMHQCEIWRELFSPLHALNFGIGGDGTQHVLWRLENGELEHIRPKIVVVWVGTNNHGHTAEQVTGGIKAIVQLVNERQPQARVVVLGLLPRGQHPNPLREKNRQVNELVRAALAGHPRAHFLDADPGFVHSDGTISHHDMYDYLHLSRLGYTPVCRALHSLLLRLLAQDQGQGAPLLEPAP
# Apaf-1 inh – inhibitors of human Apaf-1 apoptosome, primary screen, biochemical, DEVD-Rh110 fluorescence, uHTS; inhibition, % at 20 µM; 0.71% of 330,000 active; reconstituted apoptosome caspase-3 activity; active = inhibition of at least 40% at 20 µM;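 also: plate controls were DMSO wells for no effect and DEVD-CHO caspase inhibitor wells for full effect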
#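 System: Apoptosome proteins | Medium: Hepes pH 7.5 with detergent and BSA | Also added: Cytochrome c trigger plus (Z-DEVD)2-Rh110 caspase-3 substrate | Incubation: 30 min compound preincubation, 50 min activation, room temperature | Detection: Rhodamine 110 fluorescence at Ex 480/Em 540 nm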
# PAFAH1B2 FP inh – PAFAH1B2 enzyme inhibitors, primary screen, biochemical, fluorescence polarization, human. Platelet-activating factor acetylhydrolase IB subunit alpha2 (Homo sapiens), P68402. recombinant PAFAH1B2, FP-rhodamine activity probe. inhibition, % at 3.39 µM. 1.2% of 340,000 active. AID 492953, 2010;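 active = inhibition above the mean of all tested compounds plus 3 SD, cut at about 24% in these data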;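 also: 0% = enzyme with DMSO and 100% = wells lacking PAFAH1B2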
# pPAFAH inh – pPAFAH enzyme inhibitors, primary screen, biochemical, fluorescence polarization, human; recombinant pPAFAH, FP-rhodamine probe fluorescence polarization; inhibition, % at 3.39 µM; Platelet-activating factor acetylhydrolase (Homo sapiens), Q13093; 1.5% of 330,000 active;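 active = inhibition above the mean inhibition across the screen plus 3 SD, cut at about 25% in these data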;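 also: inhibitors block binding of the rhodamine activity-based probe so polarization drops; 0% = enzyme with DMSO and 100% = wells lacking pPAFAH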
# Target sequence (Q13093 whole entry, looked up): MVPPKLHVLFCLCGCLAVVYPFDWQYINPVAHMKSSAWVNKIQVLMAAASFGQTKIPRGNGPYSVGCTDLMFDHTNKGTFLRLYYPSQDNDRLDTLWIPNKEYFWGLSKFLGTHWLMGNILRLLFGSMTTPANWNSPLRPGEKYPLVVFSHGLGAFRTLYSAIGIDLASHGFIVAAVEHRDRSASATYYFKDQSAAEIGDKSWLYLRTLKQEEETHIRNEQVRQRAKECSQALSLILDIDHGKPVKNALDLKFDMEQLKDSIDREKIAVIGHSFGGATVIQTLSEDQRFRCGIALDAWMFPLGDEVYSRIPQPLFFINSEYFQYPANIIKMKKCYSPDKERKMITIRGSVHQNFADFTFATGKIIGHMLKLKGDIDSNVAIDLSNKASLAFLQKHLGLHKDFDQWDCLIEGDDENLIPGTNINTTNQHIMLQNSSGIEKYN
# * = called active by the depositor; / = no result shown.
SMILES,PAFAH2 inh,PAFAH1B3 FP inh,Apaf-1 inh,PAFAH1B2 FP inh,pPAFAH inh
COC/C=C/C1=CC2=CC(=O)C(C)(OC(=O)C3CCCC3)C(=O)C2=CO1 (configuration not stated),15.6,6.0,15.6,-4.7,24.3
Cc1oc2cc3oc(=O)c(CCC(=O)NCCCN4CCOCC4)c(C)c3cc2c1C,-5.0,4.9,1.2,0.9,-0.7
Cc1[nH]n(-c2ccccc2)c(=O)c1-c1ccccc1,5.1,9.7,3.2,6.4,2.0
Cc1cc(C(=O)OCC(=O)NCc2cccs2)ccc1[N+](=O)[O-],18.5,5.2,8.1,5.2,31.4*
COC(=O)[C@H](Cc1ccccc1)NS(=O)(=O)c1ccc(F)cc1Br,-5.9,-4.8,/,4.3,/
COc1cccc(CN2CCC(N(CCc3ccccc3)Cc3ccccc3)CC2)c1OC,0.1,1.0,21.5,3.0,0.9
CCCCCCCC1=CC2=CC(=O)C(C)(OC(C)=O)C(=O)C2=CN1CCc1ccccc1 (configuration not stated),/,/,-4.5,/,9.7
Cc1cccc(N=Nc2ccc(O)c3ncccc23)c1,10.8,8.1,10.3,10.7,50.9*
CCN(CC)S(=O)(=O)c1cccc(NC(=O)COC(=O)c2n[nH]c(=O)c3ccccc23)c1,6.5,3.9,5.6,5.3,-4.2
Cc1ccccc1NC(=O)c1ccccn1,-8.9,6.3,-0.1,0.6,27.2*
CCN1CCN(Cc2ccc(NC(=O)c3cc(NC(=O)c4cc5cccc(OC)c5o4)cc(OC)c3)cc2C(F)(F)F)CC1,-32.2,-2.4,63.1*,-1.1,-24.4
COc1ccc(CN(C)Cc2c(O)ccc3cc(Br)ccc23)cc1OC,-4.4,5.4,21.8,20.3,3.4
O=S(=O)(NCc1nnc2ccccn12)c1ccc(Cl)cc1,2.1,-1.2,1.3,3.4,0.8
COc1ccc2c(c1O)-c1ccccc1CCN(C)C2,11.5,3.1,8.6,5.6,-5.3
Cc1ccc(S(=O)(=O)c2ccc(Cl)cc2)cc1S(=O)(=O)N1CCN(C)CC1,-0.6,4.4,-11.7,26.4*,6.0
COc1ccccc1NS(=O)(=O)c1ccc(N/N=C/c2ccccc2OCC(=O)O)c([N+](=O)[O-])c1,15.0,12.9,4.9,9.3,28.6*
COc1ccccc1NCC(O)COc1ccc(C(C)(C)C)cc1 (configuration not stated),6.2,10.4,21.9,6.9,9.0
O=c1[nH]c(C2CCN(S(=O)(=O)c3ccccc3F)CC2)nc2c1nnn2Cc1ccc(OC(F)(F)F)cc1,-5.7,0.1,33.4,25.8*,1.3
CC1CCC2(CC1)NC(=O)N(CC(=O)c1ccc(Cl)s1)C2=O (configuration not stated),2.1,3.7,-0.4,3.1,14.7
Cc1ccccc1-c1cccc([C@@H]2C[C@H]3[C@H](CON3C)CN2Cc2cc(Cl)cc(Cl)c2)c1,-1.5,15.3,/,1.8,/
Nc1ccc(O)c(C(=O)O)c1,/,/,/,/,49.2*
O=C(COC(=O)c1cc(-c2ccco2)nc2ccccc12)NCc1ccccc1,4.1,0.8,19.0,-2.5,34.2*
O=c1[nH]nc(SCc2ccccc2)n1C1CC2C=CC1C2 (configuration not stated),-6.7,0.8,0.1,25.9*,8.2
Cc1c(N/C(=N/S(=O)(=O)c2ccccc2)c2ccc(Cl)cc2)c(=O)n(-c2ccccc2)n1C,-1.3,3.0,-6.3,4.5,3.2
COc1ccc(NS(=O)(=O)c2ccc(OC)c(NC(=O)CCC3CCCC3)c2)cc1,-4.8,-0.5,7.2,1.2,27.1*
SMILES,PAFAH2 inh,PAFAH1B3 FP inh,Apaf-1 inh,PAFAH1B2 FP inh,pPAFAH inh
COc1ccc(CC(=O)OCC(=O)NC2CCCCCC2)cc1OC,27.9,5.3,7.4,4.2,/
Cc1cc(Br)ccc1NC(=O)CN1C(=O)C2CC=CCC2C1=O (configuration not stated),0.6,0.1,16.7,4.9,1.9
O=C(CC1(CC2=NS(=O)(=O)c3ccccc3N2)CCCC1)NCCc1ccccc1,-0.7,-1.7,14.2,4.8,-4.5
N#Cc1cccnc1N1CCN(C(=O)c2cccc3c2C(=O)c2ccc(-c4ccc(F)cc4OCc4ccccc4)cc2S3(=O)=O)CC1,-3.8,4.3,5.8,8.7,23.9
Cc1ccc2sc(C)cc(=O)c2c1,1.8,2.3,/,8.1,/
C=CCn1c(SCC(=O)/C(C#N)=C(\C)N)nnc1C1CCCCC1,9.7,3.4,-7.0,2.7,3.4
Cc1c(C(c2ccc(F)cc2)c2c(C)n(C)n(-c3ccccc3)c2=O)c(=O)n(-c2ccccc2)n1C,-2.0,3.5,-11.7,2.0,2.0
O=C1C(Cl)=C(NC(=O)c2ccccc2)C(=O)C(Cl)=C1NC(=O)c1ccccc1,-15.3,19.1,56.4*,-1.2,4.7
O=C1C(=O)N(CCCc2ccccc2)c2ccccc21,1.8,0.6,14.6,8.7,26.8*
Cc1ccc(S(=O)(=O)Nc2cc(=O)[nH]c(SCc3ccccc3Cl)n2)cc1,-1.9,5.0,1.6,-0.8,-9.4
N=C1C(c2nc(-c3ccc(F)cc3)cs2)=C(O)CN1CCCN1CCOCC1,38.1*,6.8,-0.2,6.4,9.6
Cc1cc(C(=O)OCC(=O)Nc2c(Cl)cccc2C(F)(F)F)c(C)o1,22.1,9.7,3.8,-0.8,4.8
N#CCN1C(=O)NC2(CCCc3sccc32)C1=O (configuration not stated),-1.8,9.3,10.0,2.4,5.6
N#C/C(=C\c1ccc(O)c(O)c1)C(=O)NCCCc1ccccc1,25.1,22.5,-3.6,38.3*,27.2*
Cc1oc(C)c2c(=O)ccc3c(c12)OC(N)=C(C#N)C3c1ccc(F)cc1 (configuration not stated),0.7,-3.1,9.4,-2.1,31.7*
CCOc1ccc(S(=O)(=O)N2CCC(C(=O)NCc3ccncc3)CC2)cc1,1.0,1.4,-12.7,0.2,-0.6
Nc1ncc(Br)cc1S(=O)(=O)NCCc1ccccc1,3.2,5.2,-3.3,4.2,0.2
Cc1ccc(S(=O)(=O)N2CCOCC2)cc1C(=O)OCC(=O)c1ccc(Br)cc1,4.3,-1.1,7.7,25.8*,-4.6
Cc1oc2c(c1C(=O)NCc1cccnc1)C(=O)c1ccccc1C2=O,/,/,86.1*,/,1.0
O=C(COC(=O)c1ccc(OC(F)(F)F)cc1)Nc1ncccn1,14.8,-0.8,2.9,0.5,24.8*
O=C(NCCCN1CCOCC1)c1cc(-c2ccccc2)nc2ccccc12,-0.7,2.4,-3.2,1.1,-0.1
NC(=O)NC(=O)COC(=O)c1ccc(OC(F)(F)F)cc1,4.9,5.7,-16.7,0.4,3.5
